# System: Fibroblast
# Assay: Multiplex assay against human fibroblast
# Format: toxicity, cell-based
# Summary of the method: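 Live cells carried four stains from seeding: Hoechst33342, BioTracker Green Microtubule Cytoskeleton Dye, MitoTracker Red and Annexin V Alexa Fluor 680. They were imaged on a CQ1 microscope at 37°C and 5% CO2 after compound addition. Using CellPathfinder machine-learning gating, cells were split into Hoechst high-intensity objects or normal cells, normal cells into healthy, pyknosed or fragmented nuclei, and pyknosed cells into mitotic or apoptotic; tubulin, mitochondrial-mass and membrane-permeability phenotypes are per cents of healthy-nucleus cells.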
# [1] = 12 h, 1 µM, compound concentration 1 uM, replicate 1
# [2] = 12 h, 1 µM, compound concentration 1 uM, replicate 2
# [3] = 12 h, 10 µM, compound concentration 10 uM, replicate 1
# [4] = 12 h, 10 µM, compound concentration 10 uM, replicate 2
# [5] = 24 h, 1 µM, compound concentration 1 uM, replicate 1
# [6] = 24 h, 1 µM, compound concentration 1 uM, replicate 2
# [7] = 24 h, 10 µM, compound concentration 10 uM, replicate 1
# [8] = 24 h, 10 µM, compound concentration 10 uM, replicate 2
# [9] = 48 h, 1 µM, compound concentration 1 uM, replicate 1
# [10] = 48 h, 1 µM, compound concentration 1 uM, replicate 2
# [11] = 48 h, 10 µM, compound concentration 10 uM, replicate 1
# [12] = 48 h, 10 µM, compound concentration 10 uM, replicate 2
compound,measurement,setting,value
COc1cc2nc(N3CCN(C(=O)c4ccco4)CC3)nc(N)c2cc1OC.Cl [PRAZOSIN HYDROCHLORIDE],Population Apoptotic (%),[1],38%
same,Population Fragmented Nuclei (%),[1],22%
same,Population Healthy Nuclei (%),[1],57%
same,Population Hoechst High Intensity Objects (%),[1],1%
same,Population Membrane Permeable-Phenotype (%),[1],1%
same,Population Mitochondria Different-Phenotype (%),[1],1%
same,Population Mitotic Cells (%),[1],61%
same,Population Normal (%),[1],98%
same,Population Pyknosed Nuclei (%),[1],19%
same,Population Tubulin-Different-Phenotype (%),[1],26%
same,Total Cell Count,[1],174
same,Population Apoptotic (%),[2],49%
same,Population Fragmented Nuclei (%),[2],20%
same,Population Healthy Nuclei (%),[2],52%
same,Population Hoechst High Intensity Objects (%),[2],4%
same,Population Membrane Permeable-Phenotype (%),[2],5%
same,Population Mitochondria Different-Phenotype (%),[2],7%
same,Population Mitotic Cells (%),[2],50%
same,Population Normal (%),[2],95%
same,Population Pyknosed Nuclei (%),[2],27%
same,Population Tubulin-Different-Phenotype (%),[2],46%
same,Total Cell Count,[2],194
same,Population Apoptotic (%),[3],44%
same,Population Fragmented Nuclei (%),[3],23%
same,Population Healthy Nuclei (%),[3],64%
same,Population Hoechst High Intensity Objects (%),[3],1%
same,Population Membrane Permeable-Phenotype (%),[3],0%
same,Population Mitochondria Different-Phenotype (%),[3],7%
same,Population Mitotic Cells (%),[3],56%
same,Population Normal (%),[3],98%
same,Population Pyknosed Nuclei (%),[3],12%
same,Population Tubulin-Different-Phenotype (%),[3],49%
same,Total Cell Count,[3],198
same,Population Apoptotic (%),[4],31%
same,Population Fragmented Nuclei (%),[4],35%
same,Population Healthy Nuclei (%),[4],42%
same,Population Hoechst High Intensity Objects (%),[4],5%
same,Population Membrane Permeable-Phenotype (%),[4],9%
same,Population Mitochondria Different-Phenotype (%),[4],3%
same,Population Mitotic Cells (%),[4],68%
same,Population Normal (%),[4],94%
same,Population Pyknosed Nuclei (%),[4],21%
same,Population Tubulin-Different-Phenotype (%),[4],65%
same,Total Cell Count,[4],155
same,Population Apoptotic (%),[5],50%
same,Population Fragmented Nuclei (%),[5],20%
same,Population Healthy Nuclei (%),[5],63%
same,Population Hoechst High Intensity Objects (%),[5],2%
same,Population Membrane Permeable-Phenotype (%),[5],0%
same,Population Mitochondria Different-Phenotype (%),[5],2%
same,Population Mitotic Cells (%),[5],50%
same,Population Normal (%),[5],97%
same,Population Pyknosed Nuclei (%),[5],15%
same,Population Tubulin-Different-Phenotype (%),[5],28%
same,Total Cell Count,[5],181
same,Population Apoptotic (%),[6],45%
same,Population Healthy Nuclei (%),[6],57%
same,Population Hoechst High Intensity Objects (%),[6],7%
same,Population Membrane Permeable-Phenotype (%),[6],12%
same,Population Mitochondria Different-Phenotype (%),[6],3%
same,Population Mitotic Cells (%),[6],54%
same,Population Normal (%),[6],92%
same,Population Pyknosed Nuclei (%),[6],21%
same,Population Tubulin-Different-Phenotype (%),[6],58%
same,Total Cell Count,[6],185
same,Population Apoptotic (%),[7],46%
same,Population Fragmented Nuclei (%),[7],23%
same,Population Healthy Nuclei (%),[7],69%
same,Population Hoechst High Intensity Objects (%),[7],3%
same,Population Membrane Permeable-Phenotype (%),[7],0%
same,Population Mitochondria Different-Phenotype (%),[7],6%
same,Population Mitotic Cells (%),[7],53%
same,Population Normal (%),[7],96%
same,Population Pyknosed Nuclei (%),[7],6%
same,Population Tubulin-Different-Phenotype (%),[7],45%
same,Total Cell Count,[7],201
same,Population Apoptotic (%),[8],61%
same,Population Fragmented Nuclei (%),[8],35%
same,Population Healthy Nuclei (%),[8],49%
same,Population Hoechst High Intensity Objects (%),[8],7%
same,Population Membrane Permeable-Phenotype (%),[8],10%
same,Population Mitochondria Different-Phenotype (%),[8],11%
same,Population Mitotic Cells (%),[8],38%
same,Population Normal (%),[8],92%
same,Population Pyknosed Nuclei (%),[8],15%
same,Population Tubulin-Different-Phenotype (%),[8],73%
same,Total Cell Count,[8],152
same,Population Apoptotic (%),[9],52%
same,Population Fragmented Nuclei (%),[9],24%
same,Population Healthy Nuclei (%),[9],62%
same,Population Hoechst High Intensity Objects (%),[9],3%
same,Population Membrane Permeable-Phenotype (%),[9],0%
same,Population Mitochondria Different-Phenotype (%),[9],1%
same,Population Mitotic Cells (%),[9],47%
same,Population Normal (%),[9],96%
same,Population Pyknosed Nuclei (%),[9],13%
same,Population Tubulin-Different-Phenotype (%),[9],22%
same,Total Cell Count,[9],182
same,Population Apoptotic (%),[10],66%
same,Population Fragmented Nuclei (%),[10],29%
same,Population Healthy Nuclei (%),[10],56%
same,Population Membrane Permeable-Phenotype (%),[10],8%
same,Population Mitochondria Different-Phenotype (%),[10],6%
same,Population Mitotic Cells (%),[10],33%
same,Population Pyknosed Nuclei (%),[10],14%
same,Population Tubulin-Different-Phenotype (%),[10],57%
same,Total Cell Count,[10],197
same,Population Apoptotic (%),[11],66%
same,Population Fragmented Nuclei (%),[11],25%
same,Population Healthy Nuclei (%),[11],68%
same,Population Hoechst High Intensity Objects (%),[11],1%
same,Population Membrane Permeable-Phenotype (%),[11],0%
same,Population Mitochondria Different-Phenotype (%),[11],4%
same,Population Mitotic Cells (%),[11],33%
same,Population Normal (%),[11],98%
same,Population Pyknosed Nuclei (%),[11],6%
same,Population Tubulin-Different-Phenotype (%),[11],32%
same,Total Cell Count,[11],201
same,Population Apoptotic (%),[12],46%
same,Population Fragmented Nuclei (%),[12],42%
same,Population Healthy Nuclei (%),[12],49%
same,Population Hoechst High Intensity Objects (%),[12],5%
same,Population Membrane Permeable-Phenotype (%),[12],5%
same,Population Mitochondria Different-Phenotype (%),[12],5%
same,Population Mitotic Cells (%),[12],53%
same,Population Normal (%),[12],94%
same,Population Pyknosed Nuclei (%),[12],8%
same,Population Tubulin-Different-Phenotype (%),[12],48%
same,Total Cell Count,[12],170
